In series [1] the target is T1, Neuropeptide Y receptor type 5 (Homo sapiens, UniProt Q15761).
T1 sequence (Q15761 whole entry): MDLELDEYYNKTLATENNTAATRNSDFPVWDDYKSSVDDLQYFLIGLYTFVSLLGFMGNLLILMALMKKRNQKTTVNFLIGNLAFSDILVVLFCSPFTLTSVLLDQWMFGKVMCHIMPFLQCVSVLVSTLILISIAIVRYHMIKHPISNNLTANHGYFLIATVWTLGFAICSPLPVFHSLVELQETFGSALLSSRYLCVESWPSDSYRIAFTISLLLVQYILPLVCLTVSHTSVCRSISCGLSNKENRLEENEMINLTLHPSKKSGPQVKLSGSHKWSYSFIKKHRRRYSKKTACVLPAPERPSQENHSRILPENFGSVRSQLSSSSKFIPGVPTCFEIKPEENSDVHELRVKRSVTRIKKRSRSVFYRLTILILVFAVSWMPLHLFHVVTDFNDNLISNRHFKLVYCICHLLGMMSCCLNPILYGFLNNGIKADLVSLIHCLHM
The series can be described thus: Antagonist activity at human NPY Y5 receptor expressed in HEK293 cells assessed as inhibition of calcium level by FLIPR assay. It counts as functional, cell-based. In outline:
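Functional antagonism measured at the human Y5 receptor stably expressed in HEK293 cells, by FLIPR calcium read-out in 384-well format. Results expressed as fpKi. At least two replicates; each determination within 0.3 log units of the mean.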

In another series the target is T2, Cytochrome P450 1A2 (Homo sapiens, UniProt P05177).
T2 sequence (P05177 whole entry): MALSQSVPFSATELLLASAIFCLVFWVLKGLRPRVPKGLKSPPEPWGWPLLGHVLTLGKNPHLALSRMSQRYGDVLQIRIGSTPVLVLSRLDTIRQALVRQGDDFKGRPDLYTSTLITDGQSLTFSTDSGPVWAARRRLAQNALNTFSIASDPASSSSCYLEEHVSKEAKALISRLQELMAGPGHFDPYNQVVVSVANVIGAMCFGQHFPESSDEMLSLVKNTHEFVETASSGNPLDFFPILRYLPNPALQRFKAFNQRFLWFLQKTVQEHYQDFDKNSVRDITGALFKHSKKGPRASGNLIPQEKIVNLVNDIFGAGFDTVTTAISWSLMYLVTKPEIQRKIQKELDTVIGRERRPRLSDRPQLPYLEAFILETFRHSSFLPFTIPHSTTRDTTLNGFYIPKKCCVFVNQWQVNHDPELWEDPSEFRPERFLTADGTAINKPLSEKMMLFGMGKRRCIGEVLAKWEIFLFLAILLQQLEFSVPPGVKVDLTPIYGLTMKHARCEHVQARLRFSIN
The series can be described thus: Inhibition of CYP1A2. It counts as ADME.

In a further series the target is Cytochrome P450 3A4 (Homo sapiens, UniProt P08684). Briefly: Inhibition of CYP3A4. The class given is ADME.
Series [2] is described as follows: Ratio of drug level in brain to blood in rat at 0.5 mg/kg, iv after 1 hr by cassette dosing. Particulars: read-out: BBR. The arrangement: dose 0.5 mg/kg, route intravenous. The class given is ADME, organism-based. The essentials: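 Rats dosed at 0.5 mg/kg iv; brain and blood levels taken 1 h after iv dosing.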
A further series deals with Cytochrome P450 2C19 (Homo sapiens, UniProt P33261). The series can be described thus: Inhibition of CYP2C19. It counts as ADME.
The next series has as its target Cytochrome P450 2C9 (Homo sapiens, UniProt P11712). Briefly: Inhibition of CYP2C9. The class given is ADME.
Series [3] can be described thus: Oral bioavailability in rat at 1 mg/kg, po by cassette dosing. The class given is ADME, organism-based. To be noted: in vivo. The essentials:
(§1)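 Rats dosed at 0.5 mg/kg iv and 1 mg/kg po.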

The nature of series [4]: Solubility of the compound by high throughput chemiluminescent nitrogen detection method. The class given is physicochemical.
Series [5] can be described thus: Blood clearance in rat at 0.5 mg/kg, iv and 1 mg/kg, po by cassette dosing. The class given is ADME, organism-based. The essentials: as §1
In series [6] the target is T3, Neuropeptide Y receptor type 2 (Homo sapiens, UniProt P49146).
T3 sequence (P49146 whole entry): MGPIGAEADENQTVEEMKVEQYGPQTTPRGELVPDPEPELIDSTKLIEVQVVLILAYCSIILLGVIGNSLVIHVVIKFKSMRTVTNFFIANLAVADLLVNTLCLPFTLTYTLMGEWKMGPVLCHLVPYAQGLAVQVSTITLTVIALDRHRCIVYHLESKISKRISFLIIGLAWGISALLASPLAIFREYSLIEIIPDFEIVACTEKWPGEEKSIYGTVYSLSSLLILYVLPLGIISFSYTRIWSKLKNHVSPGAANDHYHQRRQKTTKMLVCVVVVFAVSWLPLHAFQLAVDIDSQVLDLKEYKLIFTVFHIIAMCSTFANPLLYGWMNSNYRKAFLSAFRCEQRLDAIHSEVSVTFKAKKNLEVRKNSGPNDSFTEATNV
Briefly: Antagonist activity at human NPY Y2 receptor expressed in HEK293 cells assessed as inhibition of calcium level by FLIPR assay. It counts as functional, cell-based.

The target in series [7] is T4, Neuropeptide Y receptor type 1 (Homo sapiens, UniProt P25929).
T4 sequence (P25929 whole entry): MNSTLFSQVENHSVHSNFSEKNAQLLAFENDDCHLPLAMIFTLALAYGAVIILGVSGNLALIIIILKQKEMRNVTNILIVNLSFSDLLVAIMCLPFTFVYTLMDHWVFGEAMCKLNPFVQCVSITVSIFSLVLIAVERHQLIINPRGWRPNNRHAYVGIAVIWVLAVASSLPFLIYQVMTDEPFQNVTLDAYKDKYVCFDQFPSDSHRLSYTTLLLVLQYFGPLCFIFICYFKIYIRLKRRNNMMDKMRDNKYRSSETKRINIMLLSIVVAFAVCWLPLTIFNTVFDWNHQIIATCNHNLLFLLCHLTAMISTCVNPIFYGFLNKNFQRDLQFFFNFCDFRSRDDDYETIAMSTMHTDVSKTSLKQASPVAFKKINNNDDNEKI
Briefly: Antagonist activity at human NPY Y1 receptor expressed in HEK293 cells assessed as inhibition of calcium level by FLIPR assay. It counts as functional, cell-based.

Another series concerns Rattus norvegicus. Briefly: Whole blood binding in rat at 0.5 mg/kg, iv and 1 mg/kg, po by equilibrium dialysis assay. Particulars: in vivo. The class given is ADME, organism-based. (In general: In equilibrium dialysis only unbound substance equilibrates across the membrane.)
Series [8] deals with Voltage-gated inwardly rectifying potassium channel KCNH2 (Homo sapiens, UniProt Q12809). Briefly: Inhibition of human ERG.

Values after ≈ are worked out from the molar mass of the structure shown.

The source of these data is ChEMBL document CHEMBL1208767, “Synthesis and structure-activity relationship of N-(3-azabicyclo[3.1.0]hex-6-ylmethyl)-5-(2-pyridinyl)-1,3-thiazol-2-amines derivatives as NPY Y5 antagonists” (Bioorg Med Chem Lett, 2010).

Broadly, the Ki is the equilibrium dissociation constant of an inhibitor or competing ligand from its target. As usually defined, the IC50 is the concentration that gives 50% inhibition. Read a high IC50 as a need for much substance. Broadly, the bioavailability is dose-corrected exposure relative to a reference, in per cent. For orientation: solubility means the dissolved amount per volume that the medium holds. A higher solubility goes with much dissolved substance.

Sequence of Cytochrome P450 2C19 (P33261 whole entry): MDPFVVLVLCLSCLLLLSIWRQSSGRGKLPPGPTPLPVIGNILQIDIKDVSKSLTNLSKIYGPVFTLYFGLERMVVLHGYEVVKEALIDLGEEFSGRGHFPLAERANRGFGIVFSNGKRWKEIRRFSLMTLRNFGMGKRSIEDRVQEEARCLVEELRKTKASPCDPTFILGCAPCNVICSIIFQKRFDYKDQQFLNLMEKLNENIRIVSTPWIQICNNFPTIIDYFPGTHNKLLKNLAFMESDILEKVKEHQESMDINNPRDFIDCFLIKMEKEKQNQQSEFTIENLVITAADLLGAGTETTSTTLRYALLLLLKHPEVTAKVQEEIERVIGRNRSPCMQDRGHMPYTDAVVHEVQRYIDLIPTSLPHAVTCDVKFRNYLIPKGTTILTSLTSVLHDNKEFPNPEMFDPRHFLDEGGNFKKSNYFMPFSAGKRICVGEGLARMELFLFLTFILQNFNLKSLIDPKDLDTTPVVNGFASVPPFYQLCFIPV
Sequence of Cytochrome P450 2C9 (P11712 whole entry): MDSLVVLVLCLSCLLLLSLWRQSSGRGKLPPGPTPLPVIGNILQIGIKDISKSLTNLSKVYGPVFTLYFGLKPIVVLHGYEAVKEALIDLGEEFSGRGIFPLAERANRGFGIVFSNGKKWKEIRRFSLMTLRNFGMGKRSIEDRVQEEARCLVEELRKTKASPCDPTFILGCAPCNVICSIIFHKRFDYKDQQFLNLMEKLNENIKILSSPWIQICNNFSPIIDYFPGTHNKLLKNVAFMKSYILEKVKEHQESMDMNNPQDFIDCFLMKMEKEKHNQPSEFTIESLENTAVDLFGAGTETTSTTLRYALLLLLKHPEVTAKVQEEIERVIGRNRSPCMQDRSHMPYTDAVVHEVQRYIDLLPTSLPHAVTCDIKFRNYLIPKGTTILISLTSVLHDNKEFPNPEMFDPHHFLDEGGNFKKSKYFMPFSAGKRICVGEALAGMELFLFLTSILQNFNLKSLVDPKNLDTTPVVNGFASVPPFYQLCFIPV
Sequence of Cytochrome P450 3A4 (P08684 whole entry): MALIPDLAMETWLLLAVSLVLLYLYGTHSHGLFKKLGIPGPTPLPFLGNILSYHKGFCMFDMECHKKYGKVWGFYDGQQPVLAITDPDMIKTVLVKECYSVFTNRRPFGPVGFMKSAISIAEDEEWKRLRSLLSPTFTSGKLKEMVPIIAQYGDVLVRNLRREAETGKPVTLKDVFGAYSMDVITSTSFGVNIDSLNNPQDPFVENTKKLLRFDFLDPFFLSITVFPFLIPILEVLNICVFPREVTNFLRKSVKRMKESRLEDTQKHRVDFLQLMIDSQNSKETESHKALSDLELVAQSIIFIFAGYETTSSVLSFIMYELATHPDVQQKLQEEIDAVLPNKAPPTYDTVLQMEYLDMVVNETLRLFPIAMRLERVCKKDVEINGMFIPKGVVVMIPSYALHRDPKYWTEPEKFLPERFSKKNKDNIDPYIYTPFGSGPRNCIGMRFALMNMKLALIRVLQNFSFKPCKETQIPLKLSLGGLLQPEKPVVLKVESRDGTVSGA
Sequence of Voltage-gated inwardly rectifying potassium channel KCNH2 (Q12809 whole entry): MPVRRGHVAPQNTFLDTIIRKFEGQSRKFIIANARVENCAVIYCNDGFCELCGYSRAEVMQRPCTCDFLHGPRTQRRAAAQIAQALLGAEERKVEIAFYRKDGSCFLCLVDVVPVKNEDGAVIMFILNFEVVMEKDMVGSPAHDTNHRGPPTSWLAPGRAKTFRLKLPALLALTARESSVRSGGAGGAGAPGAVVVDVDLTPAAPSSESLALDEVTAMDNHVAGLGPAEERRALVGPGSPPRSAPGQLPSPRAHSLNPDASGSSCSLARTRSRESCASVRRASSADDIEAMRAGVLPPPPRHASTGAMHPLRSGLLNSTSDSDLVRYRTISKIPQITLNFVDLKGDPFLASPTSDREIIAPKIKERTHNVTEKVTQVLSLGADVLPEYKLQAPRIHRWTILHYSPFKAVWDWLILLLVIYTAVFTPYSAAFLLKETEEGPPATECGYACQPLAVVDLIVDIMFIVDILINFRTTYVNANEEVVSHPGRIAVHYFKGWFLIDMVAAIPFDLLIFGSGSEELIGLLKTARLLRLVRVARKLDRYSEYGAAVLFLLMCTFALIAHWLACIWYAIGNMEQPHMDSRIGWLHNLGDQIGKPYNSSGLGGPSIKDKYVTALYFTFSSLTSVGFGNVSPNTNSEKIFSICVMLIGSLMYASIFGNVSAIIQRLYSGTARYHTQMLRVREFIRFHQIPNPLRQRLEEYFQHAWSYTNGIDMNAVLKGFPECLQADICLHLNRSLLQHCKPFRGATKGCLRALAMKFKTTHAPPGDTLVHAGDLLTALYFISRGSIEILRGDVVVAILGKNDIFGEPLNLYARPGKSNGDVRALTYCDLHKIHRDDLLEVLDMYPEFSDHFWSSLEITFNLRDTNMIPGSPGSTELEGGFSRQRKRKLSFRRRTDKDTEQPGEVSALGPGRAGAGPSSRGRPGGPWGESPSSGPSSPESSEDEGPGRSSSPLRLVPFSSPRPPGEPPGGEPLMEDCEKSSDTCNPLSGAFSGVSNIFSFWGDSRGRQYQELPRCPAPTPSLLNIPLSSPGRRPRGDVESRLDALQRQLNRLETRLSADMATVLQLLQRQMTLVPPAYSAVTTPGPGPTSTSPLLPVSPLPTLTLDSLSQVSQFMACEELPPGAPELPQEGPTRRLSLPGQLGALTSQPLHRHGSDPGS

On to `O=C(c1cccnc1)N1C[C@@H]2[C@H](CNc3nc(-c4ccccn4)cs3)[C@@H]2C1`, for which the Ki in series [1] was 5.01 nM.
On the same count and under the same terms, for `O=C(c1ccccc1)N1C[C@@H]2[C@@H](CNc3nc(-c4ccccn4)cs3)[C@@H]2C1` the value was 12.6 nM; for `CC(C)CN1C[C@@H]2[C@H](CNc3nc(-c4ccccn4)cs3)[C@@H]2C1`, 3.98 nM; for `O=C(c1cccc(F)c1)N1C[C@@H]2[C@H](CNc3nc(-c4ccccn4)cs3)[C@@H]2C1`, 1 nM.
Still for that read-out and setting: for `O=C(N1C[C@@H]2[C@H](CNc3nc(-c4ccccn4)cs3)[C@@H]2C1)C1(c2ccccc2)CC1` the value was 0.794 nM; for `O=C(c1cc(F)cc(F)c1)N1C[C@@H]2[C@H](CNc3nc(-c4ccccn4)cs3)[C@@H]2C1`, 1.58 nM; for `O=C(Cc1ccccc1)N1C[C@@H]2[C@@H](CNc3nc(-c4ccccn4)cs3)[C@@H]2C1`, 1 nM.
The same measure, in the same setting: then `O=C(c1ccccc1)N1C[C@@H]2[C@H](CNc3nc(-c4ccccn4)cs3)[C@@H]2C1`, with 2.51 nM; and `CC(=O)N1C[C@@H]2[C@H](CNc3nc(-c4ccccn4)cs3)[C@@H]2C1`, with 2510 nM; and `O=C(CCc1ccccc1)N1C[C@@H]2[C@H](CNc3nc(-c4ccccn4)cs3)[C@@H]2C1`, with 0.631 nM.
With `O=C(CCc1ccccc1)N1C[C@@H]2[C@@H](CNc3nc(-c4ccccn4)cs3)[C@@H]2C1`, the Ki in series [1] was 6.31 nM.
Same read-out and setting: for `CC(c1ccccc1)N1C[C@@H]2[C@H](CNc3nc(-c4ccccn4)cs3)[C@@H]2C1` (stereo partly drawn) the value was 1.26 nM; for `O=C(Cc1ccccc1)N1C[C@@H]2[C@H](CNc3nc(-c4ccccn4)cs3)[C@@H]2C1`, 1 nM.
As to `CC(C)C(=O)N1C[C@@H]2[C@H](CNc3nc(-c4ccccn4)cs3)[C@@H]2C1`, the IC50 against Cytochrome P450 1A2, against Cytochrome P450 3A4, against Cytochrome P450 2C19 and against Cytochrome P450 2C9 was not below 7000 nM in each case. The Kp at 1 h in series [2] came to 0.7. For the same molecule, the bioavailability in [3] turned out to be 6%. This molecule returned a solubility in series [4] of 120 µg/mL (≈ 350 µM). Also, in series [1], the Ki is 2.51 nM. In series [5], this molecule gave a clearance of 137 mL/min/kg.
In the case of `CC(C(=O)N1C[C@@H]2[C@H](CNc3nc(-c4ccccn4)cs3)[C@@H]2C1)C(C)c1ccccc1` (stereo partly drawn), in [1], the Ki was 5.01 nM.
On the same count and under the same terms, then `Fc1cc(F)cc(CN2C[C@@H]3[C@H](CNc4nc(-c5ccccn5)cs4)[C@@H]3C2)c1`, with 0.631 nM; and `Cc1cc(C)cc(CN2C[C@@H]3[C@H](CNc4nc(-c5ccccn5)cs4)[C@@H]3C2)c1`, with 3.98 nM; and `c1ccc(CN2C[C@@H]3[C@H](CNc4nc(-c5ccccn5)cs4)[C@@H]3C2)cc1`, with 1.58 nM.
For the molecule `FC(F)(F)c1ccc(Nc2nc(-c3ccccn3)cs2)cc1`, the IC50 against Cytochrome P450 1A2 was less than 100 nM. In addition, the Kp at 1 h in [2] was 4.2. The Ki is more than 31600 nM in [6], more than 31600 nM in series [7] and 15.8 nM in series [1]. Besides, the bioavailability in [3] is 30%.
Regarding `O=C(C1CCOC1)N1C[C@@H]2[C@H](CNc3nc(-c4ccccn4)cs3)[C@@H]2C1` (stereo partly drawn), the IC50 at Cytochrome P450 1A2 was more than 10000 nM; against Cytochrome P450 3A4, more than 10000 nM; in [8] it was 2000 nM; against Cytochrome P450 2C19 it was more than 10000 nM; against Cytochrome P450 2C9, more than 10000 nM. Further, in the series with Rattus norvegicus, the Activity turned out to be 74%. Besides, the Kp at 1 h in series [2] was less than 0.5. Also, the bioavailability in series [3] was 15%. The Ki in series [1] was 7.94 nM. In [5], this molecule gave a clearance of 98 mL/min/kg.
As to `c1ccc(-c2csc(NC[C@H]3[C@@H]4CNC[C@@H]43)n2)nc1`, the Ki in series [1] was 1000 nM.
Still for that read-out and setting: for `O=C(c1ccncc1)N1C[C@@H]2[C@H](CNc3nc(-c4ccccn4)cs3)[C@@H]2C1` the value was 50.1 nM; for `CC(C(=O)N1C[C@@H]2[C@H](CNc3nc(-c4ccccn4)cs3)[C@@H]2C1)c1ccccc1` (stereo partly drawn), 0.398 nM.
On the same count and under the same terms, then `O=C(C1CCCO1)N1C[C@@H]2[C@H](CNc3nc(-c4ccccn4)cs3)[C@@H]2C1` (stereo partly drawn), with 5.01 nM; and `O=C(C1CCOCC1)N1C[C@@H]2[C@H](CNc3nc(-c4ccccn4)cs3)[C@@H]2C1`, with 31.6 nM; and `O=C([C@H]1C[C@@H]1c1ccccc1)N1C[C@@H]2[C@H](CNc3nc(-c4ccccn4)cs3)[C@@H]2C1`, with 0.794 nM.
